Measured values gathered from unrelated publications.
Compare with care: the assays were run in different laboratories.

Structure (SMILES) | assay | test system | setting | solubility
COc1cc(C)c2[nH]cc(/C=N/NC(=N)NCCc3cccnc3)c2c1 |  | PBS | 2 h, pH 7.4 | 30.1 µM
O=C(Nc1ccc(-c2ccc(C(=O)Nc3cccc4cccc(S(=O)(=O)O)c34)cc2)cc1)c1ccc([N+](=O)[O-])cc1 |  | water |  | 4.7 µg/mL
COc1ccc(NC(=O)N2CCCCN3[C@H](CN(C)C)[C@H](c4ccc(C#Cc5ccccc5)cc4)[C@@H]3C2)cc1 |  | aqueous buffer | pH 7 | 33 µM
CNC(=O)O[C@@H](C)/C=C\C(=O)N[C@H]1CC[C@@H](C/C=C(C)/C=C/[C@@H]2C[C@]3(CO3)CC(C)(C)O2)CC1 | HPLC | PBS |  | 45 µM
O=C1C=C(N(Cc2ccc(Cl)nc2)CC(F)F)CO1 |  | water | pH 7 | 3000 µg/mL
CC[C@H](C)[C@H](NC(C)=O)C(=O)N[C@H]1CSSC[C@@H](C(=O)N[C@H](C(N)=O)[C@@H](C)O)NC(=O)[C@H](CCCNC(=N)N)NC(=O)[C@H](Cc2c[nH]cn2)NC(=O)[C@](C)(CC)NC(=O)CNC(=O)[C@H](Cc2c[nH]c3ccccc23)NC(=O)[C@H](CC(=O)O)NC(=O)[C@H](CCC(N)=O)NC(=O)[C@H](Cc2c[nH]c3ccccc23)NC(=O)[C@H](C(C)C)NC1=O |  | PBS | pH 7.4 | 3470 µg/mL
C#Cc1ccc2c(c1)C(c1ccccn1)=NCc1c(-c3cnco3)ncn1-2.Cl |  | water | 24 h, 25 °C | 5560 µg/mL
CC[C@H](C)[C@H](NC(=O)[C@H](CO)NC(=O)[C@H](CCCNC(=N)N)NC(C)=O)C(=O)N[C@H]1CSSC[C@@H](C(=O)N[C@H](C(N)=O)[C@@H](C)O)NC(=O)[C@H](CCCNC(=N)N)NC(=O)[C@H](Cc2c[nH]cn2)NC(=O)[C@H](C)NC(=O)CNC(=O)[C@H](Cc2c[nH]c3ccccc23)NC(=O)[C@H](CC(=O)O)NC(=O)[C@H](CCC(N)=O)NC(=O)[C@H](Cc2ccc3ccccc3c2)NC(=O)[C@H](C(C)C)NC1=O |  | PBS | pH 7.4 | 2170 µg/mL
CC[C@H](C)[C@H](NC(=O)[C@H](Cc1ccccc1)NC(=O)[C@H](Cc1ccc(O)cc1)NC(=O)[C@@H]1CCCN1C(=O)[C@@H](N)Cc1ccc(O)cc1)C(=O)N1CCC[C@H]1C(=O)N[C@@H](C)C(=O)NCC(=O)N[C@H](CCCCN)C(=O)NCC(=O)N[C@@H](CCC(=O)O)C(=O)N[C@H](C(=O)N[C@@H](CC(N)=O)C(=O)N[C@@H](CC(C)C)[C@@H](O)CC(=O)N[C@H](C(=O)N[C@@H](C)C(=O)N[C@@H](CCC(=O)O)C(=O)N1CCC[C@@H]1C(=O)N[C@@H](CCCCNC(=O)CCC(=O)O[C@H]1CC[C@@]2(C)C(=CC[C@H]3[C@@H]4CC[C@H]([C@H](C)CCCC(C)C)[C@@]4(C)CC[C@@H]32)C1)C(N)=O)C(C)C)C(C)C |  | aqueous buffer | pH 6.5 | > 2450 µg/mL
CC[C@H](C)[C@H](NC(=O)[C@H](CCCNC(=N)N)NC(=O)[C@H](CCC(=O)O)NC(C)=O)C(=O)N[C@H]1CSSC[C@@H](C(=O)N[C@H](C(N)=O)[C@@H](C)O)NC(=O)[C@H](CCCNC(=N)N)NC(=O)[C@H](Cc2c[nH]cn2)NC(=O)[C@H](Cc2cccc3ccccc23)NC(=O)CNC(=O)[C@H](Cc2c[nH]c3ccccc23)NC(=O)[C@H](CC(=O)O)NC(=O)[C@H](CCC(N)=O)NC(=O)[C@H](Cc2cccc3ccccc23)NC(=O)[C@H](C(C)C)NC1=O |  | PBS | pH 7.4 | 160 µg/mL
Clc1ccc(CSc2nnc(-c3ccccn3)n2Cc2ccco2)cc1Cl |  | aqueous buffer | pH 6.2 | 0.29 µg/mL
C=CC[C@@]1(C)NC(=O)CNC(=O)[C@H](Cc2c[nH]c3ccccc23)NC(=O)[C@H](CC(=O)O)NC(=O)[C@H](CCC(N)=O)NC(=O)[C@H](Cc2c[nH]c3ccccc23)NC(=O)[C@H](C(C)C)NC(=O)[C@@H](NC(=O)[C@@H](NC(C)=O)[C@@H](C)CC)CSSC[C@@H](C(=O)N[C@H](C(N)=O)[C@@H](C)O)NC(=O)[C@H](CCCNC(=N)N)NC(=O)[C@H](Cc2c[nH]cn2)NC1=O |  | PBS | pH 7.4 | 3350 µg/mL
COc1ccc2c(c1)NC(=O)CN2c1nc(C)nc2c1CCC2 |  | aqueous buffer | pH 7.4 | 26.4 µg/mL
CC(=O)N[C@@H](CC(N)=O)C(=O)N[C@@H](CCCNC(=N)N)C(=O)N[C@@H](CC(C)C)C(=O)N[C@H]1CSSC[C@@H](C(=O)N[C@H](C(N)=O)[C@@H](C)O)NC(=O)[C@H](CCCNC(=N)N)NC(=O)[C@H](Cc2c[nH]cn2)NC(=O)[C@H](Cc2cccc3ccccc23)NC(=O)CNC(=O)[C@H](Cc2c[nH]c3ccccc23)NC(=O)[C@H](CC(=O)O)NC(=O)[C@H](CCC(N)=O)NC(=O)[C@H](Cc2cccc3ccccc23)NC(=O)[C@H](C(C)C)NC1=O |  | PBS | pH 7.4 | 300 µg/mL
O=C(CCCN1CCC2(CC1)C(=O)NCN2c1ccccc1)N(CC1CCCCC1)c1ccccc1 |  | PBS | 24 h, pH 7.4, 37 °C | 626 µM
